Test results published in ChEMBL document CHEMBL3739385, “Stelleralides D-J and Anti-HIV Daphnane Diterpenes from Stellera chamaejasme” (J Nat Prod, 2015).

What was measured:
[1] = Selectivity index, ratio of CC50 for human MT4 cells to EC50 for HIV-1 NL4-3 infected in MT4 cells; assay type: toxicity, cell-based; details: read-out: Ratio CC50/EC50
[2] = system: Human immunodeficiency virus 1; experiment: Antiviral activity against HIV-1 NL4-3 infected in MT4 cells assessed as viral replication measured on day 4 post infection by ELISA; assay type: functional, organism-based; details: Human immunodeficiency virus 1, NL4-3, MT4, 96 h
In short: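 HIV-1 NL4-3 at MOI 0.001 infects MT4 cells in the presence of graded compound concentrations. Fresh medium with compound is added 48 h after infection to keep the cells growing. On day 4 post-infection, replication is read by p24 ELISA.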

MT4 = experiment: Cytotoxicity against human MT4 cells by cellTiterGlo assay; assay type: cell-based
In short: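 MT4 cells are cultured in parallel with the antiviral assay and treated with compounds. Viability is read with CellTiter-Glo luminescent reagent, which quantifies ATP in metabolically active cells. CC50, the concentration reducing viable cells by 50%, is calculated from the dose-response curve.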

Row | SMILES | selectivity ratio [1] | EC50 [2] [nM] | CC50 (MT4) [nM]
1 | C=C(C)[C@]12C[C@@H](C)[C@@]34OC5(CCCCCCC[C@@H](C)[C@H]6[C@H](C)[C@H](OC(=O)c7ccccc7)[C@@](O)([C@H](O)[C@@]7(CO)O[C@H]7[C@H]3[C@H]1O5)[C@@H]64)O2 | ≥ 14300 | 1.1 | ≥ 15700
2 | C=C(C)[C@]12C[C@@H](COC(=O)c3ccccc3)[C@@]34OC5(O[C@@H]1[C@@H]3[C@@H]1O[C@]1(COC(=O)c1ccccc1)[C@@H](O)[C@@]1(O)[C@H]4[C@H]([C@H](C)[C@@H]1O)[C@H](C)CCCCCC[C@H]5O)O2 | ≥ 13200 | 0.98 | ≥ 12900
3 | C=C(C)[C@@]1(O)[C@H](OC(=O)/C=C/C=C/CCCCCCCCC)[C@@H]2[C@@H]3O[C@]3(CO)[C@@H](O)[C@]3(O)C(=O)C(C)=C[C@H]3[C@@]2(O)[C@H](C)[C@H]1OC(C)=O | ≥ 345 | 44 | ≥ 15200
4 | C=C(C)[C@@]12OC3(/C=C/C=C/CCCCCCCCCC)O[C@@H]1[C@@H]1[C@@H]4O[C@]4(CO)[C@@H](O)[C@]4(O)C(=O)C(C)=C[C@H]4[C@@]1(O3)[C@H](C)[C@H]2OC(C)=O | ≥ 392 | 39 | ≥ 15300
5 | C=C(C)[C@]1(O)C[C@@H](C)[C@@]2(O)[C@H]([C@H]1OC(=O)/C=C/C=C/CCCCCCCCC)[C@@H]1O[C@]1(CO)[C@@H](O)[C@]1(O)C(=O)C(C)=C[C@H]12 | ≥ 281 | 59 | ≥ 16600
6 | C=C(C)[C@@]12OC3(/C=C/C=C/CCCCCCCCCC)O[C@@H]1[C@@H]1[C@@H]4O[C@]4(CO)[C@@H](O)[C@]4(O)C(=O)C(C)=C[C@H]4[C@@]1(O3)[C@H](C)[C@H]2O | ≥ 135 | 120 | ≥ 16300
7 | C=C(C)[C@]12C[C@@H](COC(=O)c3ccccc3)[C@]34OC5(CCCCCCC[C@H](C)[C@@H]6[C@@H]3[C@]3(O[C@]6(C)OC3=O)[C@H](O)[C@@]3(COC(=O)CCCCCCC/C=C\C/C=C\CCCCC)O[C@H]3[C@H]4[C@H]1O5)O2 | ≥ 1 | 6710 | ≥ 10800
8 | C=C(C)[C@]1(O)C[C@@H](C)[C@@]2(O)[C@H]([C@H]1OC(=O)/C=C/C=C/CCCCCCCCC)[C@H](O)[C@@](O)(CO)[C@@H](O)[C@]1(O)C(=O)C(C)=C[C@H]12 | ≥ 100 | 44 | ≥ 4400
9 | C=C(C)[C@]12C[C@@H](COC(=O)c3ccccc3)[C@@]34OC5(CCCCCCC[C@@H](C)[C@H]6[C@H](C)C(=O)[C@@](O)([C@H](O)[C@@]7(CO)O[C@H]7[C@H]3[C@H]1O5)[C@@H]64)O2 | ≥ 318 | 48 | ≥ 15300
10 | C=C(C)[C@@]12O[C@@]3(/C=C/C=C/CCCCCCCCC)O[C@@H]1[C@@H]1[C@@H]4O[C@]4(CO)[C@@H](O)[C@]4(O)C(=O)C(C)=C[C@H]4[C@@]1(O3)[C@H](C)[C@H]2OC(C)=O | ≥ 1300 | 12 | ≥ 15600
11 | C=C(C)[C@]12C[C@@H](COC(=O)c3ccccc3)[C@]34OC5(CCCCCCC[C@H](C)[C@@H]6[C@@H]3[C@]3(O[C@]6(C)OC3=O)[C@H](O)[C@@]3(COC(=O)CCCCCCCCCCCCCCC)O[C@H]3[C@H]4[C@H]1O5)O2 | ≥ 18 | 590 | ≥ 11100
12 | C=C(C)[C@]12C[C@@H](C)[C@@]34O[C@](CCCCCCCCC)(O[C@@H]1[C@@H]3[C@@H]1O[C@]1(CO)[C@@H](O)[C@]1(O)C(=O)C(C)=C[C@H]14)O2 [SIMPLEXIN] | ≥ 400 | 47 | ≥ 18800
13 | C=C(C)[C@]12C[C@@H](COC(=O)c3ccccc3)[C@@]34OC5(O[C@@H]1[C@@H]3[C@@H]1O[C@]1(CO)[C@@H](O)[C@@]1(O)[C@H]4[C@H]([C@H](C)[C@@H]1OC(=O)c1ccccc1)[C@H](C)CCCCCC[C@H]5O)O2 | ≥ 21500 | 0.06 | ≥ 1290
14 | C=C(C)[C@]12C[C@@H](COC(=O)c3ccccc3)[C@@]34OC5(O[C@@H]1[C@@H]3[C@@H]1O[C@]1(CO)[C@@H](O)[C@@]1(O)[C@H]4[C@H]([C@H](C)[C@@H]1OC(=O)c1ccccc1)[C@H](C)C[C@@H](OC(=O)c1ccccc1)CCCC[C@H]5O)O2 | ≥ 15300 | 0.73 | ≥ 11200
15 | C=C(C)[C@]12C[C@@H](COC(=O)c3ccccc3)[C@]34OC5(CCCCCCC[C@H](C)[C@@H]6[C@@H]3[C@]3(O[C@]6(C)OC3=O)[C@H](O)[C@@]3(CO)O[C@H]3[C@H]4[C@H]1O5)O2 | ≥ 41 | 330 | ≥ 13800
16 | C=C(C)[C@]12C[C@@H](C)[C@]34O[C@]5(CCCCCCC[C@H](C)[C@@H]6[C@@H]3[C@]3(O[C@]6(C)OC3=O)[C@H](O)[C@@]3(CO)O[C@H]3[C@H]4[C@H]1O5)O2 | ≥ 16 | 1120 | ≥ 18300
17 | C=C(C)[C@]12C[C@@H](COC(C)=O)[C@@]34OC5(O[C@@H]1[C@@H]3[C@@H]1O[C@]1(CO)[C@@H](O)[C@@]1(O)[C@H]4[C@H]([C@H](C)[C@@H]1OC(=O)c1ccccc1)[C@H](C)C[C@@H](OC(=O)c1ccccc1)CCCC[C@H]5O)O2 | ≥ 12900 | 0.93 | ≥ 12000
18 | Cc1cn([C@H]2C[C@H](N=[N+]=[N-])[C@@H](CO)O2)c(=O)[nH]c1=O [ZIDOVUDINE] |  |  | ≥ 3740
19 | C=C(C)[C@]12C[C@@H](C)[C@@]34O[C@](/C=C/C=C/CCCCCCCCC)(O[C@@H]1[C@@H]3[C@@H]1O[C@]1(CO)[C@@H](O)[C@]1(O)C(=O)C(C)=C[C@H]14)O2 | ≥ 5380 | 2.6 | ≥ 14000
20 | C=C(C)[C@]12C[C@@H](C)[C@@]34OC(/C=C/C=C/CCCCCCCCCC)(O[C@@H]1[C@@H]3[C@@H]1O[C@]1(CO)[C@@H](O)[C@]1(O)C(=O)C(C)=C[C@H]14)O2 | ≥ 1280 | 13 | ≥ 16700
